Experimental data from PubChem BioAssay AID2465 (Broad Institute, 2010).
The whole screen tested about 24,000 compounds, of which fewer than 10 were called active. Rule as the data show it: active = caspase activation above about 5.9%; inconclusive = no clear call, values can overlap the other calls; inactive = below about 2.2%. A selection follows.

Experiment: Bcl2-A1 antagonists releasing BIM, apoptosis – cell-based, luminescence, HTS, two replicates, primary screen (AID 2465)
Details: MEF A1-2A-BIM cells, caspase-Glo luminescence, 3 h; stronger effect = higher value; percent of clofoctol response, DMSO zero; concentration not given here
Method in brief: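 Test system – A1-2A-BIM-expressing MEF cells · Input – 2500 cells/well · Medium – RPMI-1640 growth medium with 10% FBS · Compound dosing – 50 nL pinned compound · Timing – 3 h compound exposure at 37 °C · Technique – Caspase-Glo luminescence (DEVD substrate) · Evaluation – Caspase-3/7 activity from luminescence increase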

Structure (SMILES)	caspase activation
Cc1noc(C)c1NC(=O)Nc1ccc2c(c1)CC(=O)N([C@@H](C)CO)C[C@@H](C)[C@H](CN(C)C(=O)NC1CCCCC1)O2	-0.291% (inactive)
Cc1ccc(S(=O)(=O)Nc2ccc3c(c2)C(=O)N([C@@H](C)CO)C[C@@H](C)[C@@H](CN(C)Cc2ccc(C(F)(F)F)cc2)OCCCC[C@@H](C)O3)cc1	0.898% (inactive)
CNC[C@H]1OCCCC[C@H](C)Oc2ccc(NS(=O)(=O)c3ccc(Cl)cc3)cc2C(=O)N([C@@H](C)CO)C[C@@H]1C	-0.41% (inactive)
COc1ccc(NC(=O)N(C)C[C@@H]2Oc3ccc(NC(=O)CCN4CCOCC4)cc3C(=O)N([C@@H](C)CO)C[C@H]2C)cc1	0.238% (inactive)
C[C@@H]1CCCCO[C@H](CN(C)Cc2ccccc2)[C@H](C)CN([C@H](C)CO)C(=O)c2cc(NS(=O)(=O)c3ccc(Cl)cc3)ccc2O1	-0.0813% (inactive)
C[C@H](CO)N1C[C@H](C)[C@H](CN(C)S(=O)(=O)c2ccccc2)Oc2c(NC(=O)CCCCCC(=O)Nc3ccccc3N)cccc2C1=O	-0.28% (inactive)
C[C@H](CO)N1C[C@H](C)[C@H](CN(C)S(C)(=O)=O)Oc2ccc(NC(=O)c3ccncc3)cc2CC1=O	-0.8% (inactive)
C[C@H]1CN([C@@H](C)CO)C(=O)CCCn2cc(nn2)CO[C@H]1CN(C)C(=O)Nc1cccc(C(F)(F)F)c1	-0.271% (inactive)
COc1ccc(NC(=O)Nc2ccc3c(c2)C(=O)N([C@@H](C)CO)C[C@H](C)[C@@H](CN(C)C(=O)Nc2cccc4ccccc24)OCCCC[C@@H](C)O3)cc1	0.279% (inactive)
C[C@H](CO)N1C[C@H](C)[C@@H](CN(C)S(=O)(=O)c2ccccc2)Oc2ccc(NC(=O)Nc3ccc(F)cc3)cc2CC1=O	-0.112% (inactive)
C[C@@H]1CN([C@H](C)CO)C(=O)c2cc(NC(=O)C3CCCCC3)ccc2O[C@H]1CN(C)C(=O)Nc1ccccc1	-0.382% (inactive)
C[C@H]1CN([C@@H](C)CO)C(=O)CCCn2cc(nn2)CO[C@@H]1CN(C)C(=O)Nc1ccccc1	0.231% (inactive)
COc1ccc(NC(=O)N(C)C[C@@H]2Oc3ccc(NS(=O)(=O)c4ccc(Cl)cc4)cc3C(=O)N([C@H](C)CO)C[C@@H]2C)cc1	0.258% (inactive)
C[C@@H]1CN([C@@H](C)CO)C(=O)CCCn2cc(nn2)CO[C@@H]1CN(C)Cc1ccccc1C(=O)O	0.264% (inactive)
O=C(CCCCC(=O)N/N=C/c1ccc[nH]1)NO	-0.0327% (inactive)
COc1ccc(NC(=O)N(C)C[C@H]2OCCCC[C@@H](C)Oc3ccc(NS(=O)(=O)c4ccc(F)cc4)cc3C(=O)N([C@@H](C)CO)C[C@@H]2C)cc1	-0.991% (inactive)
COC(=O)CCCCCCC(=O)N/N=C/c1cccs1	0.382% (inactive)
C[C@H](CO)N1C[C@H](C)[C@H](CN(C)C(=O)Nc2cccc3ccccc23)OCCCC[C@H](C)Oc2ccc(NC(=O)Nc3ccc4c(c3)OCO4)cc2C1=O	0.835% (inactive)
Cc1noc(C)c1S(=O)(=O)Nc1ccc2c(c1)C(=O)N([C@@H](C)CO)C[C@H](C)[C@H](CN(C)CC1CCCCC1)OCCCC[C@H](C)O2	-0.748% (inactive)
C[C@@H]1CN([C@@H](C)CO)C(=O)c2cc(NS(=O)(=O)c3cccs3)ccc2O[C@@H](C)CCCCO[C@@H]1CN(C)C(=O)NC1CCCCC1	-0.476% (inactive)

Structure (SMILES)	caspase activation
Cc1ccc(S(=O)(=O)N(C)C[C@H]2Oc3c(NC(=O)c4ccc(-c5nccs5)cc4)cccc3C(=O)N([C@H](C)CO)C[C@H]2C)cc1	-0.882% (inactive)
Cc1ccc(S(=O)(=O)N(C)C[C@H]2OCCCC[C@@H](C)Oc3ccc(NC(=O)NC4CCCCC4)cc3C(=O)N([C@H](C)CO)C[C@@H]2C)cc1	-0.124% (inactive)
C[C@@H]1CN([C@H](C)CO)C(=O)c2cc(NC(=O)Nc3ccc(F)cc3)ccc2O[C@@H]1CN(C)Cc1ccc(Cl)c(Cl)c1	0.0143% (inactive)
C[C@H]1CN([C@@H](C)CO)C(=O)c2cccc(NS(=O)(=O)c3cccs3)c2O[C@H]1CN(C)Cc1ccc(C(=O)Nc2ccccc2N)cc1	-0.485% (inactive)
C[C@@H]1CN([C@H](C)CO)C(=O)Cc2cc(NC(=O)Nc3ccc4c(c3)OCO4)ccc2O[C@@H]1CN(C)Cc1ccc(C(=O)Nc2ccccc2N)cc1	-1.67% (inactive)
O=C(CCCCCC(=O)N/N=C/c1ccc[nH]1)NO	-0.622% (inactive)
C[C@@H]1CCCCO[C@@H](CN(C)Cc2ccc3c(c2)OCO3)[C@@H](C)CN([C@@H](C)CO)C(=O)c2cc(NC(=O)C3CCCCC3)ccc2O1	1.06% (inactive)
Cc1noc(C)c1NC(=O)N(C)C[C@@H]1OCCCC[C@H](C)Oc2ccc(NC(=O)NC3CCCCC3)cc2C(=O)N([C@H](C)CO)C[C@H]1C	-1.23% (inactive)
Cc1noc(C)c1S(=O)(=O)N(C)C[C@H]1OCCCC[C@@H](C)Oc2ccc(NC(=O)c3ccccc3)cc2C(=O)N([C@@H](C)CO)C[C@H]1C	0.679% (inactive)
C[C@@H]1CCCCO[C@@H](CN(C)Cc2ccncc2)[C@H](C)CN([C@H](C)CO)C(=O)c2cc(NC(=O)NC3CCCCC3)ccc2O1	0.887% (inactive)
C[C@@H]1CCCCO[C@@H](CN(C)C(=O)C2CCCCC2)[C@H](C)CN([C@H](C)CO)C(=O)c2cc(NC(=O)c3ccccc3)ccc2O1	-0.0371% (inactive)
CNC[C@@H]1Oc2ccc(NC(=O)C3CCCCC3)cc2CC(=O)N([C@@H](C)CO)C[C@H]1C	-2% (inactive)
Cc1noc(C)c1NC(=O)Nc1ccc2c(c1)CC(=O)N([C@@H](C)CO)C[C@H](C)[C@H](CN(C)S(=O)(=O)c1c(C)noc1C)O2	-0.264% (inactive)
C[C@@H]1CN([C@H](C)CO)C(=O)Cc2cc(NC(=O)C3CCCCC3)ccc2O[C@H]1CN(C)S(=O)(=O)c1ccc(Cl)cc1	-0.597% (inactive)
Cc1noc(C)c1NC(=O)N(C)C[C@H]1OCCCC[C@H](C)Oc2ccc(NC(=O)Cc3ccccc3)cc2C(=O)N([C@H](C)CO)C[C@@H]1C	-0.000815% (inactive)
Cc1noc(C)c1S(=O)(=O)N(C)C[C@@H]1OCCCC[C@H](C)Oc2ccc(NC(=O)NC3CCCCC3)cc2C(=O)N([C@@H](C)CO)C[C@H]1C	2.87% (inactive)
COc1cc(O)cc(OC)c1/C=N/NC(=O)c1ccccc1O	-0.325% (inactive)
C[C@@H]1CCCCO[C@@H](CN(C)C(=O)Nc2cccc3ccccc23)[C@H](C)CN([C@@H](C)CO)C(=O)c2cc(NS(=O)(=O)c3ccccc3)ccc2O1	0.255% (inactive)
COc1ccc(S(=O)(=O)Nc2ccc3c(c2)C(=O)N([C@@H](C)CO)C[C@H](C)[C@@H](CN(C)C(=O)Nc2ccc4c(c2)OCO4)OCCCC[C@@H](C)O3)cc1	0.557% (inactive)
C[C@H]1CCCCO[C@@H](CN(C)Cc2ccc3c(c2)OCO3)[C@@H](C)CN([C@@H](C)CO)C(=O)c2cc(NC(=O)c3ccccc3)ccc2O1	-0.254% (inactive)

Structure (SMILES)	caspase activation
C[C@@H]1CN([C@@H](C)CO)C(=O)c2cc(NC(=O)Nc3ccccc3)ccc2O[C@H]1CN(C)S(=O)(=O)c1ccccc1	-0.0866% (inactive)
C[C@@H]1CCCCO[C@H](CN(C)C(=O)Nc2cccc3ccccc23)[C@H](C)CN([C@@H](C)CO)C(=O)c2cc(NC(=O)CCCN(C)C)ccc2O1	-0.756% (inactive)
COc1ccc(CN(C)C[C@@H]2OCCCC[C@H](C)Oc3ccc(NS(=O)(=O)c4ccc(F)cc4)cc3C(=O)N([C@@H](C)CO)C[C@@H]2C)cc1	0.494% (inactive)
O=C(NO)c1cccc(C(=O)N/N=C/c2c[nH]c3ccccc23)c1	-1.04% (inactive)
C[C@@H]1CN([C@@H](C)CO)C(=O)CCCn2nncc2CO[C@@H]1CN(C)S(=O)(=O)c1ccc(-c2ccccc2)cc1	-0.179% (inactive)
Cc1ccc(S(=O)(=O)Nc2ccc3c(c2)C(=O)N([C@H](C)CO)C[C@H](C)[C@H](CN(C)C(=O)Nc2ccc4c(c2)OCO4)OCCCC[C@@H](C)O3)cc1	-0.5% (inactive)
C[C@@H]1CCCCO[C@@H](CN(C)Cc2ccccc2)[C@H](C)CN([C@H](C)CO)C(=O)c2cc(NC(=O)Nc3cccc4ccccc34)ccc2O1	1.29% (inactive)
C[C@@H]1CCCCO[C@@H](CN(C)CC2CCCCC2)[C@H](C)CN([C@H](C)CO)C(=O)c2cc(NC(=O)C3CCCCC3)ccc2O1	0.00789% (inactive)
CC(C)NC(=O)Nc1ccc2c(c1)C(=O)N([C@H](C)CO)C[C@H](C)[C@@H](CN(C)Cc1ccc3c(c1)OCO3)OCCCC[C@H](C)O2	-0.756% (inactive)
CNC[C@H]1OCCCC[C@@H](C)Oc2ccc(NS(C)(=O)=O)cc2C(=O)N([C@@H](C)CO)C[C@H]1C	-0.624% (inactive)
COc1ccc(S(=O)(=O)Nc2ccc3c(c2)C(=O)N([C@H](C)CO)C[C@@H](C)[C@H](CN(C)C(=O)c2ccncc2)OCCCC[C@@H](C)O3)cc1	0.262% (inactive)
C[C@H]1CN([C@@H](C)CO)C(=O)CCCn2cc(nn2)CO[C@@H]1CN(C)S(=O)(=O)c1ccccc1C#N	0.483% (inactive)
C[C@H]1CN([C@@H](C)CO)C(=O)Cc2cc(NC(=O)CCCCCC(=O)Nc3ccccc3N)ccc2O[C@@H]1CN(C)Cc1ccncc1	-0.722% (inactive)
CC(C)NC(=O)Nc1ccc2c(c1)C(=O)N([C@@H](C)CO)C[C@@H](C)[C@H](CN(C)Cc1ccc(Cl)c(Cl)c1)OCCCC[C@H](C)O2	-1.26% (inactive)
COc1ccc(NC(=O)N(C)C[C@H]2OCCCC[C@H](C)Oc3ccc(NC(=O)NC4CCCCC4)cc3C(=O)N([C@@H](C)CO)C[C@@H]2C)cc1	-0.198% (inactive)
C[C@@H]1CN([C@H](C)CO)C(=O)c2cc(NC(=O)Cn3cnnn3)ccc2O[C@@H]1CN(C)C(=O)Nc1ccc2c(c1)OCO2	-0.00909% (inactive)
C[C@H](CO)N1C[C@H](C)[C@@H](CN(C)CC2CC2)OCCCC[C@H](C)Oc2ccc(NC(=O)Cc3ccccc3)cc2C1=O	0.105% (inactive)
CCCN(C)C[C@@H]1OCCCC[C@@H](C)Oc2ccc(NC(=O)Nc3ccc(C(F)(F)F)cc3)cc2C(=O)N([C@H](C)CO)C[C@H]1C	1.62% (inactive)
C[C@H](CO)N1C[C@H](C)[C@@H](CN(C)Cc2ccncc2)Oc2ccc(NS(=O)(=O)c3ccc(Cl)cc3)cc2CC1=O	-1.19% (inactive)
